Tested on: Fibroblast
Test: Multiplex assay against human fibroblast
Format: toxicity, cell-based
Procedure, shortened: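 Cells were classed with CellPathfinder machine-learning gating, first as Hoechst high-intensity objects or normal cells, then (normal cells) as healthy, pyknosed or fragmented nuclei, and finally (pyknosed cells) as mitotic or apoptotic. Staining of live cells at seeding used Hoechst33342, BioTracker Green Microtubule Cytoskeleton Dye, MitoTracker Red and Annexin V Alexa Fluor 680, with imaging on a CQ1 microscope at 37°C and 5% CO2 after compound addition. Tubulin, mitochondrial-mass and membrane-permeability phenotypes are per cents of healthy-nucleus cells.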

[1] = 12 h, 1 µM, compound concentration 1 uM, replicate 1
[2] = 12 h, 1 µM, compound concentration 1 uM, replicate 2
[3] = 12 h, 10 µM, compound concentration 10 uM, replicate 1
[4] = 12 h, 10 µM, compound concentration 10 uM, replicate 2
[5] = 24 h, 1 µM, compound concentration 1 uM, replicate 1
[6] = 24 h, 1 µM, compound concentration 1 uM, replicate 2
[7] = 24 h, 10 µM, compound concentration 10 uM, replicate 1
[8] = 24 h, 10 µM, compound concentration 10 uM, replicate 2
[9] = 48 h, 1 µM, compound concentration 1 uM, replicate 1
[10] = 48 h, 1 µM, compound concentration 1 uM, replicate 2
[11] = 48 h, 10 µM, compound concentration 10 uM, replicate 1
[12] = 48 h, 10 µM, compound concentration 10 uM, replicate 2

SMILES: O=C(Cc1ccc(-c2ccc(OCCN3CCOCC3)cc2)cn1)NCc1ccccc1 [TIRBANIBULIN]
- Population Apoptotic (%) [1]: 71%
- Population Fragmented Nuclei (%) [1]: 20%
- Population Healthy Nuclei (%) [1]: 47%
- Population Hoechst High Intensity Objects (%) [1]: 16%
- Population Membrane Permeable-Phenotype (%) [1]: 18%
- Population Mitochondria Different-Phenotype (%) [1]: 9%
- Population Mitotic Cells (%) [1]: 28%
- Population Normal (%) [1]: 83%
- Population Pyknosed Nuclei (%) [1]: 31%
- Population Tubulin-Different-Phenotype (%) [1]: 12%
- Total Cell Count [1]: 80
- Population Apoptotic (%) [2]: 0%
- Population Fragmented Nuclei (%) [2]: 5%
- Population Healthy Nuclei (%) [2]: 90%
- Population Hoechst High Intensity Objects (%) [2]: 12%
- Population Membrane Permeable-Phenotype (%) [2]: 9%
- Population Mitochondria Different-Phenotype (%) [2]: 21%
- Population Mitotic Cells (%) [2]: 100%
- Population Normal (%) [2]: 87%
- Population Pyknosed Nuclei (%) [2]: 4%
- Total Cell Count [2]: 108
- Population Apoptotic (%) [3]: 66%
- Population Fragmented Nuclei (%) [3]: 30%
- Population Healthy Nuclei (%) [3]: 39%
- Population Hoechst High Intensity Objects (%) [3]: 15%
- Population Membrane Permeable-Phenotype (%) [3]: 17%
- Population Mitochondria Different-Phenotype (%) [3]: 13%
- Population Mitotic Cells (%) [3]: 33%
- Population Normal (%) [3]: 84%
- Population Pyknosed Nuclei (%) [3]: 29%
- Population Tubulin-Different-Phenotype (%) [3]: 28%
- Total Cell Count [3]: 134
- Population Apoptotic (%) [4]: 50%
- Population Fragmented Nuclei (%) [4]: 13%
- Population Healthy Nuclei (%) [4]: 78%
- Population Hoechst High Intensity Objects (%) [4]: 10%
- Population Membrane Permeable-Phenotype (%) [4]: 4%
- Population Mitochondria Different-Phenotype (%) [4]: 19%
- Population Mitotic Cells (%) [4]: 50%
- Population Normal (%) [4]: 89%
- Population Pyknosed Nuclei (%) [4]: 7%
- Population Tubulin-Different-Phenotype (%) [4]: 12%
- Total Cell Count [4]: 81
- Population Apoptotic (%) [5]: 57%
- Population Fragmented Nuclei (%) [5]: 29%
- Population Healthy Nuclei (%) [5]: 44%
- Population Hoechst High Intensity Objects (%) [5]: 14%
- Population Membrane Permeable-Phenotype (%) [5]: 37%
- Population Mitochondria Different-Phenotype (%) [5]: 9%
- Population Mitotic Cells (%) [5]: 42%
- Population Normal (%) [5]: 85%
- Population Pyknosed Nuclei (%) [5]: 26%
- Population Tubulin-Different-Phenotype (%) [5]: 18%
- Total Cell Count [5]: 84
- Population Apoptotic (%) [6]: 61%
- Population Fragmented Nuclei (%) [6]: 16%
- Population Healthy Nuclei (%) [6]: 66%
- Population Hoechst High Intensity Objects (%) [6]: 9%
- Population Membrane Permeable-Phenotype (%) [6]: 6%
- Population Mitochondria Different-Phenotype (%) [6]: 44%
- Population Mitotic Cells (%) [6]: 38%
- Population Normal (%) [6]: 90%
- Population Pyknosed Nuclei (%) [6]: 17%
- Population Tubulin-Different-Phenotype (%) [6]: 10%
- Total Cell Count [6]: 155
- Population Apoptotic (%) [7]: 54%
- Population Fragmented Nuclei (%) [7]: 42%
- Population Healthy Nuclei (%) [7]: 37%
- Population Hoechst High Intensity Objects (%) [7]: 13%
- Population Membrane Permeable-Phenotype (%) [7]: 17%
- Population Mitochondria Different-Phenotype (%) [7]: 8%
- Population Mitotic Cells (%) [7]: 45%
- Population Normal (%) [7]: 86%
- Population Pyknosed Nuclei (%) [7]: 20%
- Population Tubulin-Different-Phenotype (%) [7]: 35%
- Total Cell Count [7]: 138
- Population Apoptotic (%) [8]: 66%
- Population Fragmented Nuclei (%) [8]: 19%
- Population Healthy Nuclei (%) [8]: 57%
- Population Hoechst High Intensity Objects (%) [8]: 10%
- Population Membrane Permeable-Phenotype (%) [8]: 10%
- Population Mitochondria Different-Phenotype (%) [8]: 40%
- Population Mitotic Cells (%) [8]: 33%
- Population Normal (%) [8]: 89%
- Population Pyknosed Nuclei (%) [8]: 23%
- Population Tubulin-Different-Phenotype (%) [8]: 13%
- Total Cell Count [8]: 82
- Population Apoptotic (%) [9]: 50%
- Population Fragmented Nuclei (%) [9]: 40%
- Population Healthy Nuclei (%) [9]: 47%
- Population Hoechst High Intensity Objects (%) [9]: 14%
- Population Membrane Permeable-Phenotype (%) [9]: 31%
- Population Mitochondria Different-Phenotype (%) [9]: 2%
- Population Mitotic Cells (%) [9]: 50%
- Population Normal (%) [9]: 85%
- Population Pyknosed Nuclei (%) [9]: 12%
- Population Tubulin-Different-Phenotype (%) [9]: 7%
- Total Cell Count [9]: 94
- Population Apoptotic (%) [10]: 71%
- Population Fragmented Nuclei (%) [10]: 35%
- Population Healthy Nuclei (%) [10]: 59%
- Population Hoechst High Intensity Objects (%) [10]: 10%
- Population Membrane Permeable-Phenotype (%) [10]: 18%
- Population Mitochondria Different-Phenotype (%) [10]: 7%
- Population Mitotic Cells (%) [10]: 28%
- Population Normal (%) [10]: 89%
- Population Pyknosed Nuclei (%) [10]: 4%
- Population Tubulin-Different-Phenotype (%) [10]: 15%
- Total Cell Count [10]: 170
- Population Apoptotic (%) [11]: 48%
- Population Fragmented Nuclei (%) [11]: 38%
- Population Healthy Nuclei (%) [11]: 34%
- Population Hoechst High Intensity Objects (%) [11]: 17%
- Population Membrane Permeable-Phenotype (%) [11]: 21%
- Population Mitochondria Different-Phenotype (%) [11]: 7%
- Population Mitotic Cells (%) [11]: 51%
- Population Normal (%) [11]: 82%
- Population Pyknosed Nuclei (%) [11]: 26%
- Population Tubulin-Different-Phenotype (%) [11]: 29%
- Total Cell Count [11]: 143
- Population Apoptotic (%) [12]: 66%
- Population Fragmented Nuclei (%) [12]: 44%
- Population Healthy Nuclei (%) [12]: 53%
- Population Membrane Permeable-Phenotype (%) [12]: 15%
- Population Mitochondria Different-Phenotype (%) [12]: 5%
- Population Mitotic Cells (%) [12]: 33%
- Population Pyknosed Nuclei (%) [12]: 2%
- Population Tubulin-Different-Phenotype (%) [12]: 22%
- Total Cell Count [12]: 164

SMILES: COc1cc2ncnc(Nc3ccc(F)c(Cl)c3)c2cc1NC(=O)/C=C/CN1CCCCC1 [DACOMITINIB ANHYDROUS]
- Population Apoptotic (%) [1]: 72%
- Population Fragmented Nuclei (%) [1]: 33%
- Population Healthy Nuclei (%) [1]: 52%
- Population Hoechst High Intensity Objects (%) [1]: 17%
- Population Membrane Permeable-Phenotype (%) [1]: 6%
- Population Mitochondria Different-Phenotype (%) [1]: 8%
- Population Mitotic Cells (%) [1]: 27%
- Population Normal (%) [1]: 82%
- Population Pyknosed Nuclei (%) [1]: 14%
- Population Tubulin-Different-Phenotype (%) [1]: 46%
- Total Cell Count [1]: 248
- Population Apoptotic (%) [2]: 66%
- Population Fragmented Nuclei (%) [2]: 56%
- Population Healthy Nuclei (%) [2]: 36%
- Population Hoechst High Intensity Objects (%) [2]: 57%
- Population Membrane Permeable-Phenotype (%) [2]: 12%
- Population Mitochondria Different-Phenotype (%) [2]: 25%
- Population Mitotic Cells (%) [2]: 33%
- Population Normal (%) [2]: 42%
- Population Pyknosed Nuclei (%) [2]: 6%
- Population Tubulin-Different-Phenotype (%) [2]: 25%
- Total Cell Count [2]: 103
- Population Apoptotic (%) [3]: 58%
- Population Fragmented Nuclei (%) [3]: 30%
- Population Healthy Nuclei (%) [3]: 53%
- Population Hoechst High Intensity Objects (%) [3]: 14%
- Population Membrane Permeable-Phenotype (%) [3]: 7%
- Population Mitochondria Different-Phenotype (%) [3]: 3%
- Population Mitotic Cells (%) [3]: 41%
- Population Normal (%) [3]: 85%
- Population Pyknosed Nuclei (%) [3]: 15%
- Population Tubulin-Different-Phenotype (%) [3]: 7%
- Total Cell Count [3]: 214
- Population Apoptotic (%) [4]: 28%
- Population Fragmented Nuclei (%) [4]: 47%
- Population Healthy Nuclei (%) [4]: 40%
- Population Hoechst High Intensity Objects (%) [4]: 35%
- Population Membrane Permeable-Phenotype (%) [4]: 20%
- Population Mitochondria Different-Phenotype (%) [4]: 16%
- Population Mitotic Cells (%) [4]: 71%
- Population Normal (%) [4]: 64%
- Population Pyknosed Nuclei (%) [4]: 11%
- Population Tubulin-Different-Phenotype (%) [4]: 16%
- Total Cell Count [4]: 94
- Population Apoptotic (%) [5]: 72%
- Population Fragmented Nuclei (%) [5]: 28%
- Population Healthy Nuclei (%) [5]: 54%
- Population Hoechst High Intensity Objects (%) [5]: 30%
- Population Mitochondria Different-Phenotype (%) [5]: 22%
- Population Mitotic Cells (%) [5]: 28%
- Population Normal (%) [5]: 69%
- Population Pyknosed Nuclei (%) [5]: 17%
- Population Tubulin-Different-Phenotype (%) [5]: 46%
- Total Cell Count [5]: 210
- Population Apoptotic (%) [6]: 100%
- Population Fragmented Nuclei (%) [6]: 51%
- Population Healthy Nuclei (%) [6]: 40%
- Population Hoechst High Intensity Objects (%) [6]: 57%
- Population Membrane Permeable-Phenotype (%) [6]: 5%
- Population Mitochondria Different-Phenotype (%) [6]: 16%
- Population Mitotic Cells (%) [6]: 0%
- Population Normal (%) [6]: 42%
- Population Pyknosed Nuclei (%) [6]: 8%
- Population Tubulin-Different-Phenotype (%) [6]: 16%
- Total Cell Count [6]: 106
- Population Apoptotic (%) [7]: 58%
- Population Fragmented Nuclei (%) [7]: 32%
- Population Healthy Nuclei (%) [7]: 50%
- Population Hoechst High Intensity Objects (%) [7]: 18%
- Population Membrane Permeable-Phenotype (%) [7]: 6%
- Population Mitochondria Different-Phenotype (%) [7]: 2%
- Population Mitotic Cells (%) [7]: 41%
- Population Normal (%) [7]: 81%
- Population Pyknosed Nuclei (%) [7]: 17%
- Population Tubulin-Different-Phenotype (%) [7]: 3%
- Total Cell Count [7]: 249
- Population Apoptotic (%) [8]: 33%
- Population Fragmented Nuclei (%) [8]: 53%
- Population Healthy Nuclei (%) [8]: 36%
- Population Hoechst High Intensity Objects (%) [8]: 30%
- Population Membrane Permeable-Phenotype (%) [8]: 21%
- Population Mitochondria Different-Phenotype (%) [8]: 13%
- Population Mitotic Cells (%) [8]: 66%
- Population Normal (%) [8]: 69%
- Population Pyknosed Nuclei (%) [8]: 9%
- Population Tubulin-Different-Phenotype (%) [8]: 17%
- Total Cell Count [8]: 91

From ChEMBL document CHEMBL4689842, “EUbOPEN Chemogenomics Library wave 1” (2021)
